Consider 22 compounds from publication PMC6039301 (Journal of medicinal chemistry, 2017).

The test system of experiment [1] is ERα levels in MCF-7 breast cancer cells. The experiment in a line: In-cell western assay for ERα level. The experiment is classed as cell-based. As to conditions: MCF-7, 3 μM, 24 h. A digest of the protocol:
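MCF-7 cells seeded at 3000 cells/well, exposed to test compound at a single 3 μM concentration for 24 h. Cells fixed in 4% formaldehyde, permeabilized with 0.1% Triton X-100, blocked, then probed overnight at 4 °C with rabbit anti-ERα (HC-20). IRDye 800 secondary and Cell Tag 700 were used, with ERα signal normalized to Cell Tag. Reported as percent of vehicle; mean of ≥3 independent experiments.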

Experiment [2] relates to ER-positive MCF-7 breast cancer cells. The experiment can be described thus: Cell proliferation assay. As to conditions: for Cell proliferation (CP), percent of vehicle control (antiproliferative efficacy): MCF-7, 3 μM, 6 days, maximum suppression ca. 20%; for IC50: Homo sapiens, MCF7, read-out: IC50 antiproliferative activity. It counts as cell-based.
The subject of the next experiment is ERα levels. The experiment in a line: Western blot analysis of ERα. It counts as cell-based. As to conditions: 3×10^−6 M, 24 h (Figure 6B). A digest of the protocol: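 Cells treated 24 h with test compound at 3×10−10, 3×10−8 or 3×10−6 M; E2 (1×10−8 M) and tamoxifen (3×10−6 M) were reference treatments. Whole-cell extracts made with protease and phosphatase inhibitors, separated on 10% SDS-PAGE and transferred to nitrocellulose. Probed for ERα (F10 antibody) and β-actin. Band levels expressed as percent of vehicle.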
On the technique in general: Immunoblotting shows a protein as a band on a membrane.

Experiment [3] addresses T1, full-length human estrogen receptor alpha (ERα) (Homo sapiens, UniProt P03372).
T1 sequence (P03372 1-595): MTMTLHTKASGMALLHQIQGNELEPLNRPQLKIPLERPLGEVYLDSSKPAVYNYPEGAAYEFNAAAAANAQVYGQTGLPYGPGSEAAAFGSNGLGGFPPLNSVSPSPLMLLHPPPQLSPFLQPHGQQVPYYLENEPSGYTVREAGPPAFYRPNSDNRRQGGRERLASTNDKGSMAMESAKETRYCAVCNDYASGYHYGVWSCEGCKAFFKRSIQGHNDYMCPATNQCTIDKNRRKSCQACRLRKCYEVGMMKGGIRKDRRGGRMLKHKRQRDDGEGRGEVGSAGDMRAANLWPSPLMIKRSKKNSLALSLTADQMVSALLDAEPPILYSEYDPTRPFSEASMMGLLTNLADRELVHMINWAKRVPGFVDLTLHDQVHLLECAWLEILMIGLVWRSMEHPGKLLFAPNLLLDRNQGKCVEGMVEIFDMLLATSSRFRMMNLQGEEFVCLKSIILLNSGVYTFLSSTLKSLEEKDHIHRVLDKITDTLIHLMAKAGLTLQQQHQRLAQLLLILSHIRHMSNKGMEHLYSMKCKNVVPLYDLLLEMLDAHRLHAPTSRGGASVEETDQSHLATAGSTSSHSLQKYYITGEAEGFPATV
The settings on record: cited from earlier work.

Molecules are shown by their SMILES. Entries after “also recorded” stand apart in the source; their conditions may differ.

For `NCCCNC(=O)/C=C/c1ccc(C(=C2C3CC4CC(C3)CC2C4)c2ccc(O)cc2)cc1` [Compound 25, (E)-3-(4-(((1r,3r,5R,7S)-Adamantan-2-ylidene)(4-hydroxyphenyl)methyl)phenyl)-N-(3-aminopropyl)acrylamide], the “ERα level, percent of vehicle control (ERα downregulating efficacy)” value (“ERα level, percent of vehicle control” below) in experiment [1] is on record as “good”. For the compound `CCCCCC(=O)/C=C/c1ccc(C(=C2C3CC4CC(C3)CC2C4)c2ccc(O)cc2)cc1` [Compound 6, (E)-1-(4-(((1r,3r,5R,7S)-Adamantan-2-ylidene)(4-hydroxyphenyl)methyl)phenyl)oct-1-en-3-one], the “Cell proliferation (CP), percent of vehicle control (antiproliferative efficacy)” value (from here on “Cell proliferation (CP), percent”) in experiment [2] was “some efficacy”. In experiment [1], the “ERα level, percent of vehicle control” value is given as “some efficacy”. Regarding `COC(=O)/C=C/c1ccc(C(=C2C3CC4CC(C3)CC2C4)c2ccc(O)cc2)cc1` [Compound 7, Methyl (E)-3-(4-(((1r,3r,5R,7S)-Adamantan-2-ylidene)(4-hydroxyphenyl)methyl)phenyl) acrylate], in experiment [2], the “Cell proliferation (CP), percent” value is “no anti-proliferative activity”. Regarding `CC/C(=C(\c1ccc(O)cc1)c1ccc(OCCN(C)C)cc1)c1ccccc1` [hydroxytamoxifen, 4-hydroxytamoxifen], the “effect on cellular ERα level (Western blot)” value in the experiment with ERα levels is listed as “upregulate ERα levels”. Consider `CCCCOC(=O)/C=C/c1ccc(C(=C2C3CC4CC(C3)CC2C4)c2ccc(O)cc2)cc1` [Compound 9, Butyl (E)-3-(4-(((1r,3r,5R,7S)-Adamantan-2-ylidene)(4-hydroxyphenyl)methyl)phenyl) acrylate], for which, in experiment [1], the “ERα level, percent of vehicle control” value is “good to very good”. For `O=C(/C=C/c1ccc(C(=C2C3CC4CC(C3)CC2C4)c2ccc(O)cc2)cc1)OCCCCO` [Compound 13, 4-Hydroxybutyl (E)-3-(4-(((1r,3r,5R,7S)-Adamantan-2-ylidene)(4-hydroxyphenyl)methyl)phenyl)acrylate], the “ERα level, percent of vehicle control” value in experiment [1] was “good to very good”. Same read-out and setting: under `NCCCCNC(=O)/C=C/c1ccc(C(=C2C3CC4CC(C3)CC2C4)c2ccc(O)cc2)cc1` [Compound 26, (E)-3-(4-(((1r,3r,5R,7S)-Adamantan-2-ylidene)(4-hydroxyphenyl)methyl)phenyl)-N-(4-aminobutyl)acrylamide] stands “good”. For `O=C(/C=C/c1ccc(C(=C2C3CC4CC(C3)CC2C4)c2ccc(O)cc2)cc1)NCCCO` [Compound 21, (E)-3-(4-(((1r,3r,5R,7S)-Adamantan-2-ylidene)(4-hydroxyphenyl)methyl)phenyl)-N-(3-hydroxypropyl)acrylamide], in experiment [2], the IC50 worked out at 1.9 nM and the “Cell proliferation (CP), percent” value is recorded as “equivalent to that of the parent acid 5; also recorded: comparable to that of fulvestrant”. For the same compound, in experiment [1], the “ERα level, percent of vehicle control” value was “good and similar to that of the parent 5; also recorded: comparable to that of fulvestrant”.

Turning to `NCCNC(=O)/C=C/c1ccc(C(=C2C3CC4CC(C3)CC2C4)c2ccc(O)cc2)cc1` [Compound 24, (E)-3-(4-(((1r,3r,5R,7S)-Adamantan-2-ylidene)(4-hydroxyphenyl)methyl)phenyl)-N-(2-aminoethyl)acrylamide], the IC50 in experiment [2] was found to be 10 nM. Consider `CC(C)CCCCCOC(=O)/C=C/c1ccc(C(=C2C3CC4CC(C3)CC2C4)c2ccc(O)cc2)cc1` [Compound 10, 6-Methylheptyl (E)-3-(4-(((1r,3r,5R,7S)-Adamantan-2-ylidene)(4-hydroxyphenyl)methyl)phenyl)acrylate], for which the “Cell proliferation (CP), percent” value in experiment [2] is on record as “no anti-proliferative activity”. In addition, the “ERα level, percent of vehicle control” value in experiment [1] is given as “good to very good”. Turning to `C[C@]12CC[C@@H]3c4ccc(O)cc4C[C@@H](CCCCCCCCC[S+]([O-])CCCC(F)(F)C(F)(F)F)[C@H]3[C@@H]1CC[C@@H]2O` (some centres unmarked) [Fulvestrant, fulvestrant, reference compound], in experiment [1], the “ERα level, percent of vehicle control” value was determined as 20%.

As to `NC(=O)/C=C/c1ccc(C(=C2C3CC4CC(C3)CC2C4)c2ccc(O)cc2)cc1` [Compound 16, (E)-3-(4-(((1r,3r,5R,7S)-Adamantan-2-ylidene)(4-hydroxyphenyl)methyl)phenyl)acrylamide], in experiment [2], the “Cell proliferation (CP), percent” value is listed as “Least good”. Besides, the “ERα level, percent of vehicle control” value in experiment [1] was “Least good”.

Regarding `O=C(O)/C=C/c1ccc(C(=C2C3CC4CC(C3)CC2C4)c2ccc(O)cc2)cc1` [Compound 5, (E)-3-(4-(((1r,3r,5R,7S)-Adamantan-2-ylidene)(4-hydroxyphenyl)methyl)phenyl)acrylic acid], the IC50 in experiment [2] was determined as 31 nM. On to `N#C/C=C/c1ccc(C(=C2C3CC4CC(C3)CC2C4)c2ccc(O)cc2)cc1` [Compound 14, (E)-3-(4-(((1r,3r,5R,7S)-Adamantan-2-ylidene)(4-hydroxyphenyl)methyl)phenyl) acrylonitrile], for which the “Cell proliferation (CP), percent” value in experiment [2] was “matching that of vehicle control; also recorded: no anti-proliferative activity”. Moreover, the “ERα level, percent of vehicle control” value in experiment [1] was “very effective”.

For `CCCNS(=O)(=O)/C=C/c1ccc(C(=C2C3CC4CC(C3)CC2C4)c2ccc(O)cc2)cc1` [Compound 15, (E)-2-(4-(((1r,3r,5R,7S)-Adamantan-2-ylidene)(4-hydroxyphenyl)methyl)phenyl)-N-propylethene-1-sulfonamide], the “Cell proliferation (CP), percent” value in experiment [2] was “only modest”. Besides, in experiment [1], the “ERα level, percent of vehicle control” value is on record as “only modest”. With `CCCCN(C)C(=O)/C=C/c1ccc(C(=C2C3CC4CC(C3)CC2C4)c2ccc(O)cc2)cc1` [Compound 29, (E)-3-(4-(((1r,3r,5R,7S)-Adamantan-2-ylidene)(4-hydroxyphenyl)methyl)phenyl)-N-butyl-N-methylacrylamide], the “Cell proliferation (CP), percent” value in experiment [2] is “very poor efficacies”. Further, the “ERα level, percent of vehicle control” value in experiment [1] was “very poor efficacies”. In the case of `Oc1ccc(C(=C2C3CC4CC(C3)CC2C4)c2ccc(O)cc2)cc1` [parent bisphenolic adamantyl-core], in experiment [3], the “binding affinity for ERα, fold higher than that of estradiol (E2)” value is reported as “ca. 3 fold”. For the same compound, the Ki in experiment [3] (read-out: Ki for ERα, corresponds to the affinity relative to E2) was 0.07 nM. In the case of `O=C(/C=C/c1ccc(C(=C2C3CC4CC(C3)CC2C4)c2ccc(O)cc2)cc1)NCC(F)(F)F` [Compound 28, (E)-3-(4-(((1r,3r,5R,7S)-Adamantan-2-ylidene)(4-hydroxyphenyl)methyl)phenyl)-N-(2,2,2-trifluoroethyl)acrylamide], in experiment [2], the “Cell proliferation (CP), percent” value is “Least good”. For the same compound, the “ERα level, percent of vehicle control” value in experiment [1] is recorded as “Least good”. As for `O=C(/C=C/c1ccc(C(=C2C3CC4CC(C3)CC2C4)c2ccc(O)cc2)cc1)NCCO` [Compound 20, (E)-3-(4-(((1r,3r,5R,7S)-Adamantan-2-ylidene)(4-hydroxyphenyl)methyl)phenyl)-N-(2-hydroxyethyl)acrylamide], in experiment [2], the IC50 amounted to 2.4 nM and the “Cell proliferation (CP), percent” value is on record as “impressive efficacies”. The “ERα level, percent of vehicle control” value in experiment [1] was “impressive efficacies”. As for `O=C(/C=C/c1ccc(C(=C2C3CC4CC(C3)CC2C4)c2ccc(O)cc2)cc1)NCCCCCO` [Compound 23, (E)-3-(4-(((1r,3r,5R,7S)-Adamantan-2-ylidene)(4-hydroxyphenyl)methyl)phenyl)-N-(5-hydroxypentyl)acrylamide], in experiment [2], the IC50 was 10 nM and the “Cell proliferation (CP), percent” value is reported as “equivalent to that of the parent acid 5”. The “ERα level, percent of vehicle control” value in experiment [1] is “good and similar to that of the parent 5”. As for `O=C(/C=C/c1ccc(C(=C2C3CC4CC(C3)CC2C4)c2ccc(O)cc2)cc1)N(CCO)CCO` [Compound 31, (E)-3-(4-(((1r,3r,5R,7S)-Adamantan-2-ylidene)(4-hydroxyphenyl)methyl)phenyl)-N,N-bis(2-hydroxyethyl)acrylamide], the “Cell proliferation (CP), percent” value in experiment [2] is on record as “relatively unimpressive”. The “ERα level, percent of vehicle control” value in experiment [1] is “relatively unimpressive”. Regarding `CCCCNC(=O)/C=C/c1ccc(C(=C2C3CC4CC(C3)CC2C4)c2ccc(O)cc2)cc1` [Compound 18, (E)-3-(4-(((1r,3r,5R,7S)-Adamantan-2-ylidene)(4-hydroxyphenyl)methyl)phenyl)-N-butylacrylamide], the “Cell proliferation (CP), percent” value in experiment [2] is recorded as “good efficacies”. Also, in experiment [1], the “ERα level, percent of vehicle control” value is “good efficacies”.

As a reminder, the IC50 is the concentration at which inhibition is half-maximal. The term Ki denotes a measure of affinity in units of concentration, obtained from inhibition or displacement.
